What is called Ki is the equilibrium dissociation constant of an inhibitor or competing ligand from its target.

We go through 13 molecules from ChEMBL document CHEMBL4616679, “Fragment Screening Hit Draws Attention to a Novel Transient Pocket Adjacent to the Recognition Site of the tRNA-Modifying Enzyme TGT” (J Med Chem, 2020).

The nature of the assay: Inhibition of Zymomonas mobilis tRNA-guanine transglycosylase expressed in Escherichia coli cells BL21-CodonPlus (DE3)-RIPL in presence of and tRNATyr [-3H]-guanine incubated for 60 mins by liquid scintillation counting based radioactive assay. In outline:
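Z. mobilis TGT (Strep-tag II removed by thrombin) at 9–150 nM, chosen by expected affinity; tRNA^Tyr held at 1.5 µM with saturating [8-³H]-guanine at 10 µM in 100 mM HEPES pH 7.3, 20 mM MgCl₂, 0.037% (v/v) Tween 20. Four 15 µL aliquots taken at 60 min intervals; guanine incorporation into tRNA read by liquid scintillation counting; Ki from reduction of incorporation rate.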
Consider `Nc1nc2cc3[nH]c(NCCN4CCOCC4)nc3cc2c(=O)[nH]1`, for which the Ki was found to be 0.006 µM.
With `CNc1nc2cc3c(=O)[nH]c(N)nc3cc2[nH]1`, the Ki was found to be 0.058 µM.
Turning to `CNc1nc2cc3c(=O)[nH]cnc3cc2[nH]1`, the Ki turned out to be 7 µM.
Regarding `NC(=O)c1ccc2nc(NCCN3CCOCC3)[nH]c2c1`, the Ki is 544 µM.
As for `CNC(=O)c1ccc2nc(NCCN3CCOCC3)[nH]c2c1`, the Ki came out at 264 µM.
As to `N=C(N)Nc1ccc2[nH]c(NCCN3CCOCC3)nc2c1`, the Ki came to 58 µM.
With `CNc1nc2ccc(C(=O)NN)cc2[nH]1`, the inhibition constant (Ki) amounted to 283 µM.
With `CNc1nc2ccc(C(N)=O)cc2[nH]1`, the Ki came out at 300 µM.
Under `NNC(=O)c1ccc2nc(NCCN3CCOCC3)[nH]c2c1` stands 282 µM.
Turning to `CNC(=O)c1ccc2nc(NC)[nH]c2c1`, the Ki is 270 µM.
Consider `CNc1nc2cc3c(cc2[nH]1)CNC(N)=N3`, for which the Ki was 17 µM.
Under `CNc1nc2cc(NC(=N)N)ccc2[nH]1` stands 19 µM; under `CC#CC1NC(N)=Nc2cc3nc(NC)[nH]c3cc21` (racemic), 48 µM.
